Screening results as filed in PubChem BioAssay.
RORA act: activators of orphan receptor RORA, primary screen, cell-based, luminescence | CHO-K1 Gal4-RORA LBD luciferase reporter; percent increase over mock-subtracted basal signal | activation, % at 10 µM | actives 1.5% (n = 65,000) | AID 560, 2006;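 active = activation above the mean of all tested compounds plus 3 SD, cut at about 49% in these data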
MT1-MMP txn act: MT1-MMP promoter reporter activation – cell-based, luciferase luminescence, primary screen; activation factor at 10 µM; actives 0.16% (n = 86,000); AID 750, 2007; HT1080 MT1-MMP promoter luciferase reporter, overnight; active compounds read high;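 active = activation factor of at least 2 for MT1-MMP transcription at 10 µM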
AP complement: alternative complement pathway inhibitors, primary screen, biochemical, ELISA, human serum, orthogonally pooled compounds | LPS-coated ELISA, C3 deposition; tested in compound mixtures | inhibition, % at 5 µM | actives 0.08% (n = 62,000);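 active = inhibition above 30% in each of the two pooled mixtures holding the compound, so the lower value exceeds 30%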
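Medium: diluted human serum in Mg2+-EGTA GVB++. Assay system: human serum complement alternative pathway, C3 deposition onto LPS. Also added: Plate-bound LPS. Technique: Anti-C3 ELISA, OD 450 nm. Measure: percent inhibition. Incubation: 1 h at 37 °C. Dosing: 5 µM each compound, pools of ten, 50 µM per pool.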
TNAP act mid DEA: human TNAP enzyme activators, primary screen, biochemical, luminescent, intermediate phosphate acceptor level; AID 813, 2007; Alkaline phosphatase, tissue-nonspecific isozyme (Homo sapiens), P05186; 64,000 tested, under 10 active; purified TNAP, CDP-star luminescence, 100 mM DEA, 30 min; active compounds read high; scale: 0 levamisole-inhibited, 1 vehicle-only enzyme; activation factor at 20 µM;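 active = activation factor of at least 2 at 20 µM, relative to controls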
E coli RNAP: E. coli RNAP inhibitors, biochemical; DNA-directed RNA polymerase subunit beta (Escherichia coli (strain K12)), P0A8V2; E. coli RNA polymerase, fluorescence transcription assay; inhibition, %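 (tested at 10 µM)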; actives 0.2% (n = 62,000); AID 559, 2006; in the data active = inhibition above about 20%
SF-1 act: activators of human SF-1, primary screen, cell-based, CHO-K1, Gal4-SF-1 LBD, luciferase luminescence; Steroidogenic factor 1 (Homo sapiens), Q13285; CHO-K1 Gal4-SF-1 LBD luciferase reporter; % increase over DMSO SF-1-specific signal; activation, % at 10 µM; actives 1.9% (n = 65,000);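 active = activation above the mean activation of all tested compounds plus 3 SD, cut at about 50% in these data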
Target sequence (Q13285 whole entry, looked up, the tested form may be a part): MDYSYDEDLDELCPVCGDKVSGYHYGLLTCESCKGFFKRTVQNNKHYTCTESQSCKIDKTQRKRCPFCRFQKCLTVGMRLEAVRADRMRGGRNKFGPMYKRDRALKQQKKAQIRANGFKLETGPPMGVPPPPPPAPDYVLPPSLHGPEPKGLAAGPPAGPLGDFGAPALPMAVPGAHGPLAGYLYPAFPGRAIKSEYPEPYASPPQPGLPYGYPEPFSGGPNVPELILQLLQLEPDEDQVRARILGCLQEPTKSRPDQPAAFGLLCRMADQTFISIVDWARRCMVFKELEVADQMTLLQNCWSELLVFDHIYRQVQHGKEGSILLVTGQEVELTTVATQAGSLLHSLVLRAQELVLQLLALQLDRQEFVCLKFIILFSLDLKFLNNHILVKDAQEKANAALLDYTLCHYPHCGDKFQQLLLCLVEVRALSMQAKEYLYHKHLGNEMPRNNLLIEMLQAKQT
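Material: Transient Gal4-SF-1 LBD reporter, CHO-K1 | Input: 4,000 cells/well | Dosing: One dose, 10 µM compound, 1% DMSO | Incubation: 20 h compound treatment, 37 °C | Detection: SteadyLite luciferase luminescence | Evaluation: Percent activation relative to DMSO median and mock-transfected background | Benchmarks: DMSO-treated SF-1-transfected cells as negative, DMSO-treated mock-transfected cells lacking SF-1 as background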
Numbers stand for hits. Rows were chosen to be rich in hits. Some 2.2% of all compounds tested hit in one or more screens of this group.

Screening COc1ccc(C(CC(=O)Nc2nccs2)n2cccc2)cc1 (stereo not drawn) returned RORA act inactive, MT1-MMP txn act inactive, AP complement inactive, TNAP act mid DEA inactive, E coli RNAP inactive and SF-1 act 55.
CC(C)(C)n1ncc2c(=O)n(CC(=O)c3ccc(Cl)cc3)cnc21 was read as RORA act 59, MT1-MMP txn act inactive, AP complement inactive, E coli RNAP inactive and SF-1 act 87.
For COc1ccc(-n2c(SCCC#N)nnc2-c2cc(Cl)ccc2OC)cc1Cl the results were RORA act inactive, MT1-MMP txn act inactive, AP complement inactive, TNAP act mid DEA inactive, E coli RNAP inactive and SF-1 act inactive.
c1ccc2c(c1)CCN2CCN1CCc2ccccc21 was read as RORA act inactive, MT1-MMP txn act inactive, AP complement inactive, TNAP act mid DEA inactive, E coli RNAP inactive and SF-1 act inactive.
`C/C(N)=C(/C#N)C(=O)CSc1nnc(Nc2cccc(C)c2C)s1` gave RORA act inactive, MT1-MMP txn act inactive, AP complement inactive, TNAP act mid DEA inactive and SF-1 act 58.
`Cc1ccc2c(CC(=O)NCc3ccco3)coc2c1C` gave RORA act 52, AP complement inactive, TNAP act mid DEA inactive, E coli RNAP inactive and SF-1 act inactive.
Screening O=C(c1ccccc1)c1ccc2nc[nH]c2c1 returned RORA act inactive, MT1-MMP txn act inactive, AP complement inactive, TNAP act mid DEA inactive, E coli RNAP inactive and SF-1 act inactive.
`COc1ccc(C(=O)N2CCCC(c3nc(-c4cccs4)no3)C2)cc1` (stereo not drawn) gave RORA act inactive, MT1-MMP txn act inactive, AP complement inactive, TNAP act mid DEA inactive, E coli RNAP inactive and SF-1 act inactive.
CCOCCn1c(CN2CCCCC2)nc2c1c(=O)n(C)c(=O)n2C was read as RORA act inactive, MT1-MMP txn act inactive, AP complement inactive, TNAP act mid DEA inactive, E coli RNAP inactive and SF-1 act inactive.
For CNC(=O)[C@H](C)/C=C(\I)C(NC(=O)OCc1ccccc1)c1ccc(C(=O)OC)cc1 (stereo partly drawn) the results were MT1-MMP txn act inactive.
`O=C(CSc1nnc2ccccn12)c1ccc2c(c1)OCCO2` gave RORA act 51, MT1-MMP txn act inactive, AP complement inactive, TNAP act mid DEA inactive, E coli RNAP inactive and SF-1 act 64.
For Cc1ccc(-c2noc(CSc3ccccc3)n2)cc1 the results were MT1-MMP txn act inactive.
O=Cc1cn(-c2ccccc2)nc1-c1ccc2c(c1)OCCO2 was read as MT1-MMP txn act 2.
COC(=O)[C@@]1(Cc2ccccc2)[C@H]2c3cc(C(=O)N4CCCC4)n(Cc4cccc5ccccc45)c3C[C@H]2CN1C(=O)c1ccccc1 was read as MT1-MMP txn act inactive.
Screening Cc1ccccc1OCCN1C(=O)NC2(CCc3ccccc32)C1=O (stereo not drawn) returned RORA act inactive, MT1-MMP txn act inactive, AP complement inactive, TNAP act mid DEA inactive, E coli RNAP inactive and SF-1 act inactive.
CCn1cc(Br)c(C(=O)Nc2cccc(SC)c2)n1 was read as RORA act inactive, MT1-MMP txn act inactive, AP complement inactive, TNAP act mid DEA inactive, E coli RNAP inactive and SF-1 act 50.
S=c1[nH]nc(Cc2sc(-c3ccccc3)nc2-c2ccccc2)o1 was read as MT1-MMP txn act inactive.
CCOc1cccc(C(=O)NC2CCCCC2)c1 was read as RORA act inactive, MT1-MMP txn act inactive, AP complement inactive, TNAP act mid DEA inactive, E coli RNAP inactive and SF-1 act 52.
For Cc1ccc2nc(-c3cccnc3)oc2c1 the results were RORA act 49.7, MT1-MMP txn act inactive, AP complement inactive, TNAP act mid DEA inactive, E coli RNAP inactive and SF-1 act inactive.
Cn1ncc2c(Nc3ccc(-c4ccccc4)cc3)ncnc21 was read as RORA act inactive, MT1-MMP txn act inactive, AP complement inactive, TNAP act mid DEA inactive, E coli RNAP inactive and SF-1 act 60.4.
COc1ccc(-n2ncc3c(NCC4CCCO4)ncnc32)cc1 (stereo not drawn) was read as MT1-MMP txn act inactive.
Screening O=C1c2ccccc2C(=O)N1CCN1CCc2ccccc21 returned RORA act inactive, MT1-MMP txn act inactive, TNAP act mid DEA inactive, E coli RNAP inactive and SF-1 act 52.
`CC(C(=O)Nc1ccccc1-c1ccccc1)N1CCN(C(=O)c2ccco2)CC1` (stereo not drawn) gave RORA act inactive, AP complement inactive, TNAP act mid DEA inactive, E coli RNAP inactive and SF-1 act inactive.
For O=C(NCCSCc1ccco1)Nc1ccc(Cl)cc1 the results were RORA act inactive, MT1-MMP txn act inactive, AP complement inactive, TNAP act mid DEA inactive, E coli RNAP inactive and SF-1 act 65.
O=c1cc(O)nc(SCc2ccccc2)[nH]1 was read as RORA act inactive, MT1-MMP txn act inactive, AP complement inactive, TNAP act mid DEA inactive, E coli RNAP inactive and SF-1 act inactive.
`O=C1OC(N2CCN(Cc3ccccc3)CC2)c2ccccc21` (stereo not drawn) gave RORA act 69, MT1-MMP txn act inactive and SF-1 act inactive.
For Cc1csc(NC(=O)c2sc3nc(-c4cccs4)ccc3c2N)n1 the results were RORA act inactive, MT1-MMP txn act inactive, AP complement inactive, TNAP act mid DEA inactive, E coli RNAP inactive and SF-1 act 50.
For CC1=C(C(=O)OCc2ccccc2)C(C2CC2)NC(=O)N1CCCCCC(=O)O (stereo not drawn) the results were MT1-MMP txn act inactive.
For Cc1ccc(-c2noc(C3CCCN(C(=O)c4ccccc4)C3)n2)o1 (stereo not drawn) the results were RORA act 50, MT1-MMP txn act inactive, AP complement inactive, TNAP act mid DEA inactive, E coli RNAP inactive and SF-1 act inactive.
`CC(C)(C)n1ncc2c(=O)n(CC(=O)NCc3ccccc3)cnc21` gave RORA act 56, MT1-MMP txn act inactive, AP complement inactive, TNAP act mid DEA inactive, E coli RNAP inactive and SF-1 act 78.
`Cc1ccc(-c2nc3cnccn3c2Nc2ccccc2)o1` gave RORA act 49, MT1-MMP txn act inactive, AP complement inactive, TNAP act mid DEA inactive, E coli RNAP inactive and SF-1 act inactive.
